PubChem BioAssay AID504349 (Southern Research Specialized Biocontainment Screening …, 2011)
Calls of active or inactive are those of the source. How the calls were made is not given here.

Test system: E. coli EV36 K1, T7 phage lysis, OD600 3 h
Assay: OD600 growth after T7 infection, EV36 – E. coli EV36 K1, powder samples, selectivity assay for bacterial capsule biogenesis inhibitors, dose response (AID 504349)
Details: not given
Method in brief: (§1)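 Test system: E. coli EV36 K1:K-12 hybrid cells | Reagent: T7 phage infection | Timing: Compound pre-exposure 1.5 h at 37 °C shaking, 3 h post-phage | Evaluation: Phage lysis inhibition from OD600 | Medium: LB broth for the overnight bacterial culture | Replicates: Quadruplicate wells | Detection: Optical density at 600 nm, bacterial growth absorbance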
O=C(Nc1ccncc1)c1ccc2ncsc2c1 gave an IC50 of less than 0.39 µM. For O=C(ONc1ccc(N=NC(=O)c2ccccc2O)cc1)c1ccccc1, the IC50 was less than 0.39 µM. O=C(NCc1cc([N+](=O)[O-])ccc1O)c1cccnc1Sc1ccccc1 showed an IC50 of 4.6 µM. Compound O=C(NCc1cc([N+](=O)[O-])ccc1O)c1cccnc1Sc1ccccc1Cl has an IC50 of 1.8 µM. For O=C(COc1ccc(Cl)cc1Cl)Nc1ccc(C(=O)Nc2ccccc2C(=O)O)cc1, the IC50 was 2.9 µM. Compound COc1ccc2nc(NC(=O)c3ccc(Br)s3)sc2c1 has an IC50 of less than 0.39 µM. Compound CC1(C(=O)O)CCC(C(=O)Nc2ccc3ccccc3c2)C1(C)C (stereo not given) has an IC50 of 8.5 µM. Compound CC1=NN2C(=N)/C(=C\c3ccc(SCc4ccco4)o3)C(=O)N=C2S1 has an IC50 of 1.5 µM. CCOc1ccc(-c2cc(NC(=O)c3c(F)cccc3F)c(C(=O)O)s2)cc1 gave an IC50 of less than 0.39 µM.

Test system: not listed separately
Assay: as above
Details: E. coli EV36 K1, T7 phage lysis, OD600 3 h; at 100 µM (top of the series)
Method in brief: as §1
For COc1ccc(OC)c(-c2cc(C(=O)O)c3cc4ccccc4cc3n2)c1, the phage lysis inhibition (viability) was 99% (inactive). In the case of O=C(O)c1cc(-c2cccc(Cl)c2)nc2cc3ccccc3cc12, the phage lysis inhibition (viability) is reported as 101% (inactive). With C=CCOc1ccc(C2c3c(oc4ccccc4c3=O)C(=O)N2CCCN2CCOCC2)cc1 (stereo not given) the phage lysis inhibition (viability) was 97.4% (inactive). With Cc1cc(C)c2c(=O)c(-c3cc(C(=O)O)c4cc5ccccc5cc4n3)coc2c1 the phage lysis inhibition (viability) was 107% (inactive). With O=C(O)c1cc(-c2c[nH]c3ccccc23)nc2cc3ccccc3cc12 the phage lysis inhibition (viability) was 101% (inactive). With Cc1ccc(C2c3c(oc4cc(C)c(C)cc4c3=O)C(=O)N2CCCN2CCOCC2)cc1 (stereo not given) the phage lysis inhibition (viability) was 91.7% (inactive).
